# Measurements published in ChEMBL document CHEMBL4038284, “Synthesis of novel quinoline-based 4,5-dihydro-1H-pyrazoles as potential anticancer, antifungal, antibacterial and antiprotozoal agents” (Eur J Med Chem, 2017).
# Tests used:
# Assay type in all cases: functional
# NCI/ADR-RES = assay: Growth inhibition of human NCI/ADR-RES cells incubated for 48 hrs by sulforhodamine B assay
# Outline: (§1)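 NCI 60-line screen. Cells in RPMI-1640 with 5% FBS and 2 mM L-glutamine, preincubated 24 h, then time-zero plates TCA-fixed. Compounds from DMSO stocks given at five final concentrations (100, 10, 1.0, 0.1, 0.01 µM) for 48 h at 37 °C, 5% CO2. Cells fixed with 10% TCA, SRB-stained, read at 515 nm. GI50 is the concentration giving 50% lower net protein increase versus control.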
# MCF7 = assay: Growth inhibition of human MCF7 cells incubated for 48 hrs by sulforhodamine B assay; conditions: MCF7, 48 h; outline: as §1
# SF-268 = assay: Growth inhibition of human SF268 cells incubated for 48 hrs by sulforhodamine B assay; conditions: SF-268, 48 h
# Outline: (§2)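 Five-dose NCI SRB assay at 100, 10, 1.0, 0.1 and 0.01 μM for 48 h at 37 °C, 5% CO2. Medium was RPMI-1640 with 5% FBS and 2 mM glutamine. Time-zero plates were TCA-fixed at compound addition, A515 read after SRB staining. GI50 was solved from [(Ti−Tz)/(C−Tz)]×100 = 50. Values beyond the tested range are given as > or <.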
# EKVX = assay: Growth inhibition of human EKVX cells incubated for 48 hrs by sulforhodamine B assay
# Outline: (§3)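 NCI five-dose SRB assay (100, 10, 1.0, 0.1, 0.01 µM) with 48 h exposure in RPMI-1640 with 5% FBS and 2 mM L-glutamine. Cells fixed with TCA and stained with SRB, read at 515 nm. GI50 is the concentration where [(Ti−Tz)/(C−Tz)]×100 = 50.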
# SK-MEL-5 = assay: Growth inhibition of human SK-MEL-5 cells incubated for 48 hrs by sulforhodamine B assay; conditions: SK-MEL-5, 48 h; outline: as §1
# SR = assay: Growth inhibition of human SR cells incubated for 48 hrs by sulforhodamine B assay; outline: as §1
# NCI-H522 = assay: Growth inhibition of human NCI-H522 cells incubated for 48 hrs by sulforhodamine B assay; conditions: NCI-H522, 48 h; outline: as §1
# SF-295 = assay: Growth inhibition of human SF295 cells incubated for 48 hrs by sulforhodamine B assay; conditions: SF-295, 48 h; outline: as §2
# MDA-MB-231 = assay: Growth inhibition of human MDA-MB-231 cells incubated for 48 hrs by sulforhodamine B assay; conditions: MDA-MB-231, 48 h; outline: as §2
# NCI-H226 = assay: Growth inhibition of human NCI-H226 cells incubated for 48 hrs by sulforhodamine B assay; conditions: NCI-H226, 48 h; outline: as §1
# HT-29 = assay: Growth inhibition of human HT-29 cells incubated for 48 hrs by sulforhodamine B assay; conditions: HT-29, 48 h; outline: as §2
# COLO 205 = assay: Growth inhibition of human COLO205 cells incubated for 48 hrs by sulforhodamine B assay; conditions: COLO 205, 48 h; outline: as §3
# M14 = assay: Growth inhibition of human M14 cells incubated for 48 hrs by sulforhodamine B assay; conditions: M14, 48 h; outline: as §2
# HCC 2998 = assay: Growth inhibition of human HCC2998 cells incubated for 48 hrs by sulforhodamine B assay; conditions: HCC 2998, 48 h; outline: as §1
# HCT-116 = assay: Growth inhibition of human HCT116 cells incubated for 48 hrs by sulforhodamine B assay; conditions: HCT-116, 48 h; outline: as §3
# OVCAR-8 = assay: Growth inhibition of human OVCAR8 cells incubated for 48 hrs by sulforhodamine B assay; conditions: OVCAR-8, 48 h; outline: as §2
# K562 = assay: Growth inhibition of human K562 cells incubated for 48 hrs by sulforhodamine B assay; conditions: K562, 48 h; outline: as §1
# RPMI-8226 = assay: Growth inhibition of human RPMI8226 cells incubated for 48 hrs by sulforhodamine B assay; conditions: RPMI-8226, 48 h; outline: as §1
# NCI-H23 = assay: Growth inhibition of human NCI-H23 cells incubated for 48 hrs by sulforhodamine B assay; conditions: NCI-H23, 48 h; outline: as §2
# A549 = assay: Growth inhibition of human A549/ATCC cells incubated for 48 hrs by sulforhodamine B assay; conditions: A549, 48 h; outline: as §1
# CCRF-CEM = assay: Growth inhibition of human CCRF-CEM cells incubated for 48 hrs by sulforhodamine B assay; outline: as §1
# 786-0 = assay: Growth inhibition of human 786-0 cells incubated for 48 hrs by sulforhodamine B assay; conditions: 786-0, 48 h; outline: as §3
# SK-MEL-28 = assay: Growth inhibition of human SK-MEL-28 cells incubated for 48 hrs by sulforhodamine B assay; conditions: SK-MEL-28, 48 h
# Outline: (§4)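 NCI-60 panel cells grown in RPMI-1640 with 5% FBS and 2 mM L-glutamine, preincubated 24 h at 37 °C/5% CO2. Time-zero plates were TCA-fixed at compound addition. DMSO stocks were diluted in medium and tested at five final concentrations (100, 10, 1.0, 0.1, 0.01 µM) for 48 h. Cells were TCA-fixed, stained with SRB and read at 515 nm. GI50 = 50% lower net protein increase versus control.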
# UACC-257 = assay: Growth inhibition of human UACC257 cells incubated for 48 hrs by sulforhodamine B assay; conditions: UACC-257, 48 h; outline: as §4
# MDA-MB-468 = assay: Growth inhibition of human MDA-MB-468 cells incubated for 48 hrs by sulforhodamine B assay; conditions: MDA-MB-468, 48 h; outline: as §2
# DU-145 = assay: Growth inhibition of human DU145 cells incubated for 48 hrs by sulforhodamine B assay; conditions: DU-145, 48 h; outline: as §3
# RXF 393 = assay: Growth inhibition of human RXF393 cells incubated for 48 hrs by sulforhodamine B assay; conditions: RXF 393, 48 h; outline: as §2
# SK-OV-3 = assay: Growth inhibition of human SKOV3 cells incubated for 48 hrs by sulforhodamine B assay; conditions: SK-OV-3, 48 h; outline: as §1
# TK-10 = assay: Growth inhibition of human TK10 cells incubated for 48 hrs by sulforhodamine B assay; conditions: TK-10, 48 h; outline: as §1
# NCI-H460 = assay: Growth inhibition of human NCI-H460 cells incubated for 48 hrs by sulforhodamine B assay; conditions: NCI-H460, 48 h; outline: as §2
# [1] = read-out: LC50 (the source's name)
compound,measurement,setting,value
O=CN1N=C(c2ccc(Cl)cc2)CC1c1cccc(Nc2ccnc3cc(Cl)ccc23)c1 (stereo not given),GI50,NCI/ADR-RES,780 nM
same,CC50,NCI/ADR-RES; [1],> 100000 nM
same,GI50,MCF7,870 nM
same,CC50,MCF7; [1],> 100000 nM
same,GI50,SF-268,2730 nM
same,CC50,SF-268; [1],> 100000 nM
same,GI50,EKVX,1590 nM
same,LC50,EKVX,> 100000 nM
same,GI50,SK-MEL-5,540 nM
same,CC50,SK-MEL-5; [1],5050 nM
same,GI50,SR,400 nM
same,CC50,SR; [1],> 100000 nM
same,GI50,NCI-H522,1120 nM
same,CC50,NCI-H522; [1],66700 nM
same,GI50,SF-295,500 nM
same,CC50,SF-295; [1],> 100000 nM
same,GI50,MDA-MB-231,2740 nM
same,CC50,MDA-MB-231; [1],> 100000 nM
same,GI50,NCI-H226,1870 nM
same,CC50,NCI-H226; [1],> 100000 nM
same,GI50,HT-29,1280 nM
same,LC50,HT-29,56400 nM
same,GI50,COLO 205,1430 nM
same,CC50,COLO 205; [1],21400 nM
same,GI50,M14,1550 nM
same,CC50,M14; [1],> 100000 nM
same,GI50,HCC 2998,3120 nM
same,CC50,HCC 2998; [1],> 100000 nM
same,GI50,HCT-116,1200 nM
same,LC50 (concentration killing 50% of cells),HCT-116,17200 nM
same,GI50,OVCAR-8,1920 nM
same,LC50 (concentration causing 50% net cell kill),OVCAR-8,> 100000 nM
same,GI50,K562,390 nM
same,CC50,K562; [1],> 100000 nM
same,GI50,RPMI-8226,610 nM
same,CC50,RPMI-8226; [1],> 100000 nM
same,GI50,NCI-H23,1070 nM
same,CC50,NCI-H23; [1],> 100000 nM
same,GI50,A549,2030 nM
same,LC50 (concentration giving 50% net cell kill),A549,> 100000 nM
same,GI50,CCRF-CEM,1420 nM
same,CC50,CCRF-CEM; [1],> 100000 nM
same,GI50,786-0,2960 nM
same,LC50,786-0,62700 nM
same,GI50,SK-MEL-28,3150 nM
same,CC50,SK-MEL-28; [1],> 100000 nM
same,GI50,UACC-257,1470 nM
same,CC50,UACC-257; [1],> 100000 nM
same,GI50,MDA-MB-468,280 nM
same,CC50,MDA-MB-468; [1],> 100000 nM
same,GI50,DU-145,2800 nM
same,CC50,DU-145; [1],> 100000 nM
same,GI50,RXF 393,1400 nM
same,CC50,RXF 393; [1],> 100000 nM
same,GI50,SK-OV-3,2900 nM
same,CC50,SK-OV-3; [1],> 100000 nM
same,GI50,TK-10,2340 nM
same,CC50,TK-10; [1],> 100000 nM
same,GI50,NCI-H460,1860 nM
same,CC50,NCI-H460; [1],> 100000 nM
